Shown are actives, neighbours in structure and some others; about 2.2% of the full set was active somewhere.
NR2E3 ag-1 – inhibitors of NR2E3-RetCOR corepressor binding, primary screen, NR2E3 agonist project, biochemical, TR-FRET, GST-NR2E3, biotin-RetCOR; Photoreceptor-specific nuclear receptor (Homo sapiens), Q9Y5X4; 1536-well; inhibition of corepressor binding, % at 4.78 µM; 0.12% of 320,000 active;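 active = percent inhibition above the cutoff of mean plus 3 SD of all tested compounds, set per screening campaign, cut at about 20% in these data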;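 also: 0% = DMSO wells and 100% = biotin wells as full block of FRET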
Target sequence (Q9Y5X4 whole entry, looked up): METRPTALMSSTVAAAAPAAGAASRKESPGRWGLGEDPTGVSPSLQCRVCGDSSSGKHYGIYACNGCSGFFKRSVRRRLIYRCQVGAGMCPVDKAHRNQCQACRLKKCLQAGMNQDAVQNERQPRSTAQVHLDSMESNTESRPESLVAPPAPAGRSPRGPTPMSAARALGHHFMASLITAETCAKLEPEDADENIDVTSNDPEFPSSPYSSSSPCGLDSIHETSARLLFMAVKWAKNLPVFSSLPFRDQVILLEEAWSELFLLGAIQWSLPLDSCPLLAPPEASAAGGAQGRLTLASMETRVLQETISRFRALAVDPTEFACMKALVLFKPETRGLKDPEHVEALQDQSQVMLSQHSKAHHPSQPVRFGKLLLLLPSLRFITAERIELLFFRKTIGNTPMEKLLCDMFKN
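Material: NR2E3–RetCOR corepressor complex | Quantity: 1.35 nM GST-tagged NR2E3 final | Schedule: 5 h at 4 °C | Replication: Singlicate compound wells | Reagent: RetCOR corepressor, biotinylated, 7 nM | Controls: Biotin wells as high control, 0.6% DMSO wells as low control | Signal: TR-FRET, Eu(K)-anti-GST donor, streptavidin-D2 acceptor, ex 340, em 617/671 nm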
FGF22 binding – binders of human FGF22 protein, primary screen, FGF22 synaptogenesis inhibitor project, biophysical, thermal shift, single point; recombinant FGF22 thermal shift, SYPRO orange fluorescence; percent of sucrose octasulfate shift, DMSO zero; AID 651658, 2012; activity (Tm shift, normalised), % at 9.99 µM; Fibroblast growth factor 22 (Homo sapiens), Q9HCT0; 1.5% of 340,000 active;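 active = mean Tm shift, scaled 0 neutral to 100 positive control, at about 1.3% or above, every replicate too, limit read from the data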
Target sequence (Q9HCT0 whole entry, looked up): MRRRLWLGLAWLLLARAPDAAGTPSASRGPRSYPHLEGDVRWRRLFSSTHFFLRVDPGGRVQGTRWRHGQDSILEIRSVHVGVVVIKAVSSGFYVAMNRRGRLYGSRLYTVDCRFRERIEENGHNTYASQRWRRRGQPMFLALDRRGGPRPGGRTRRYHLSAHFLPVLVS
697 NFkB inh – inhibitors of PMA/ionomycin-induced NF-kB reporter, 697 cells, primary screen, B-cell NF-kB inhibitor project, cell-based, luminescence, uHTS; 697 B-cell NF-kB luciferase reporter, 16 h; inhibition, % at 4 µM; 0.33% of 330,000 active; AID 435022, 2010; in the data active = inhibition above about 35%
miR122 inh – miR-122 Renilla sensor signal increase in Huh7, primary screen, miR-122 inhibitor project, cell-based, single point, plate reader; Huh7 miR-122 Renilla luciferase sensor, 48 h; neutral wells = 0, positive control = 100; activation (reporter increase), % at 12.5 µM; 0.3% of 340,000 active;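 active = mean replicate activation score at least 90 and every replicate individually at or above 90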;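 also: higher luciferase means less miR-122 activity so hits act as miR-122 inhibitors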
NR2E3 ag-2 – NR2E3 agonists in two-hybrid cells, primary screen, cell-based, luminescence, CHO-S, Gal4-NCOR/VP16-NR2E3; luciferase; inhibition of corepressor binding, % at 3.98 µM; 0.35% of 360,000 active;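 active = inhibition above the mean of all tested compounds plus 3 SD, cut at about 70% in these data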;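 also: 0% = DMSO with NR2E3 transfected cells and 100% = cells lacking NR2E3 construct; higher means lower luciferase signal from less NR2E3 corepressor binding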
Jurkat NFkB inh – inhibitors of induced NF-kB luciferase reporter, primary screen, TCR NF-kB activation inhibitor project, cell-based, luminescence, uHTS | Jurkat, PMA/ionomycin-induced NF-kB luciferase reporter | inhibition, % at 4 µM | 0.53% of 330,000 active; in the data active = inhibition above about 50%
697 NFkB conf – PMA/ionomycin-induced NF-kB reporter inhibitors, 697 retest, confirmation, B-cell NF-kB inhibitor project, cell-based, luminescence, single concentration | shares compounds with 697 NFkB inh | inhibition, % at 4 µM | 35% of 2,000 active | 697 B-cell NF-kB luciferase, 16 h; in the data active = inhibition mostly above about 28%, no sharp cut-off; inactive = mostly below about 22%
NR2E3 ag confirm – NR2E3 agonist confirmation in cells, cell-based, luminescence, CHO-S two-hybrid; shares compounds with NR2E3 ag-2; CHO-S mammalian two-hybrid NR2E3-NCOR, luciferase luminescence; inhibition, % at 3.98 µM; 51% of 2,300 active;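 active = average inhibition above a cutoff equal to the mean inhibition of all tested compounds plus one SD, cut at about 70% in these data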;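 also: 0% = DMSO in NR2E3 cells and 100% = DMSO in cells lacking NR2E3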
VP16 counter – GAL4-VP16 reporter modulators, confirmation, counter-screen for NR2E3 agonist project, cell-based, luminescence, CHO-S, high throughput; 29% of 2,300 active; CHO-S GAL4-VP16 luciferase reporter; inhibition, % at 3.98 µM; shares compounds with NR2E3 ag-2;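 active = mean inhibition above a cutoff equal to the average over all tested compounds plus one standard deviation, cut at about 70% in these data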;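 also: luciferase from a UAS reporter driven by GAL4-VP16 transactivation; 0% = DMSO with VP16-transfected cells and 100% = DMSO with cells lacking VP16; higher means less reporter light so more repression of VP16 activity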
The depositor's hits bear a star; nt = no result given; [ ] = remark or other dose.

SMILES	NR2E3 ag-1	FGF22 binding	697 NFkB inh	miR122 inh	NR2E3 ag-2	Jurkat NFkB inh	697 NFkB conf	NR2E3 ag confirm	VP16 counter
CC(=C\c1ccccc1)/C=C1/SC(=O)N(CCCC(=O)Nc2ccc(C(=O)O)cc2)C1=O	2	0	75*	-4	73*	6	70*	10	76*
Cc1nc2c(-c3ccc(F)cc3)cnn2c(N)c1-c1ccccc1	2	0	-310	-3	77*	-36	-224	48	12
COc1ccc(-c2cc3cc(F)ccc3cn2)cc1	nt	0	-255	3	-160	-6	-263	nt	nt
C(=N\Nc1ccccc1)/c1nc2ccccc2s1	4	0	-313	nt	-117	-137	-48	nt	nt
COC(=O)c1ccccc1NC(=O)CN1CCC(n2nnc3cc(C(F)(F)F)ccc32)CC1	2	nt	-22	-1	-22	-17	nt	nt	nt
CCc1ccc(-c2nc(CSCC(=O)NC3CC3)c(C)o2)cc1	2	0	97*	nt	111*	-8	93*	98*	97*
CC(=O)c1c(C)nc(Nc2nc3ccccc3s2)nc1C	2	0	-291	4	-96	-129	-206	nt	nt
O=C(C[C@H]1C[C@@H]2c3cc(NS(=O)(=O)c4ccc(F)cc4)ccc3O[C@@H]2[C@@H](CO)O1)NCc1ccc(Cl)cc1	nt	0	nt	7[16.7 µM]	nt	nt	nt	nt	nt
CC(C)CC#Cc1ccc2c(c1)O[C@H](CN(C)Cc1cncnc1)[C@@H](C)CN([C@H](C)CO)S2(=O)=O	nt	-1	nt	21[16.7 µM]	nt	nt	nt	nt	nt
CCCCN(CCCC)Cc1ccc(C(=O)NNC(=O)Nc2ccc(Cl)cc2)o1	0	0	10	-4	31	7	nt	nt	nt
CO[C@H]1CN(C)C(=O)c2cc(NC(=O)c3nc4ccccc4s3)ccc2OC[C@H](C)N(Cc2cncnc2)C[C@H]1C	nt	0	nt	nt	nt	nt	nt	nt	nt
O=[N+]([O-])c1cc(S(=O)(=O)Nc2cccc(C(F)(F)F)c2)ccc1-n1nnc2ccccc21	8	nt	-7	48	96*	0	nt	98*	87*
Cc1ccc(Cl)cc1N1CCN(C(=O)COc2ccc(S(=O)(=O)NC(C)C)cc2)CC1	3	0	-17	nt	56	6	nt	64	42
BrC(=C\c1ccccc1)/C=N/n1cnnc1	nt	0	nt	nt	52	nt	nt	27	28
Cc1ccc(/C=C2\SC(=S)N(CCCC(=O)NNC(=O)c3ccccc3O)C2=O)cc1	0	0	88*	2	69	30	76*	67	73*
Cn1cc(Cl)c(C(=O)Nc2nc3ccccc3s2)n1	1	nt	-256	4	-180	-89	-267	nt	nt
CCc1nnc(NS(=O)(=O)c2ccc(NC(=S)NC(=O)c3ccccc3)cc2)s1	5	nt	-10	nt	-10	-13	nt	nt	nt
Cc1nnsc1C(=O)NC1CCCc2c1cnn2-c1ccc(C(C)(C)C)cc1 (centres undefined)	0	0	13	-6	93*	46	nt	78*	75*
CC(C)(C)c1ccc(-n2ncc3c2CCCC3NC(=O)c2ccncc2)cc1 (centres undefined)	0	1	-19	0	-3	32	nt	nt	nt
COc1cccc(/C=C2/SC(=S)N(CCCC(=O)Nc3ccc(O)cc3)C2=O)c1	1	0	80*	20	54	-8	74*	15	70
Cc1ccc(/C=C2/SC(=S)N(CCCC(=O)Nc3ccc(O)cc3)C2=O)cc1	nt	1	88*	-2	88*	2	93*	41	90*
O=C(Oc1ccnc2cc(Cl)ccc12)N1CCCCCC1	-4	nt	38*	-16	60	15	14	35	32
CC=Cc1ccc2n(c1=O)C[C@@H]1[C@@H](CO)[C@H](C(=O)NCc3ccccc3)[C@H]2N1CC (mixture of isomers)	nt	0	nt	-4[16.7 µM]	nt	nt	nt	nt	nt
C[C@@H]1CN([C@H](C)CO)C(=O)c2cccc(NC(=O)NC3CCCCC3)c2O[C@@H]1CN(C)S(=O)(=O)c1cn(C)cn1	nt	0	nt	-1[16.7 µM]	nt	nt	nt	nt	nt
O=C(C[C@H]1CC[C@@H]2[C@H](COC[C@@H](O)CN2S(=O)(=O)c2cccc(Cl)c2)O1)NCCCN1CCOCC1	nt	0	nt	1[16.7 µM]	nt	nt	nt	nt	nt
SMILES	NR2E3 ag-1	FGF22 binding	697 NFkB inh	miR122 inh	NR2E3 ag-2	Jurkat NFkB inh	697 NFkB conf	NR2E3 ag confirm	VP16 counter
O=S(=O)(NCCc1ccncc1)c1ccc(F)cc1	1	0	0	nt	3	-7	nt	nt	nt
CC1(C(=O)Nc2ccccc2)CCN1C(=O)Cc1ccc(-c2ccccc2)cc1 (centres undefined)	nt	0	nt	-3	53	nt	nt	46	33
Cc1nnc2ccc(-c3ccc(NC(=O)Cc4cccs4)cc3)nn12	-2	0	36*	nt	3	1	22	nt	nt
CC1CCc2nc(NC(=O)c3ccco3)sc2C1 (centres undefined)	0	nt	-264	13	-46	-46	-292	nt	nt
CO[C@H]1CN(C)C(=O)c2cc(NC(=O)CC(F)(F)F)ccc2OC[C@H](C)N(C(=O)c2ccccc2F)C[C@H]1C	nt	0	nt	nt	nt	nt	nt	nt	nt
CC1CC(C)C(=O)C(C(CC2CC(=O)NC(=O)C2)OC(=O)CC(=O)c2ccccc2)C1 (centres undefined)	nt	0	nt	-13	90*	nt	nt	99*	88*
O=C(O)CCc1nc(-c2ccccc2)no1	3	nt	-8	-2	-5	-4	nt	nt	nt
COC(=O)c1ccc(NC(=O)CSc2nc3[nH]ncc3c(=O)[nH]2)cc1	2	0	10	nt	2	16	nt	nt	nt
CO[C@@H]1CN(C)C(=O)c2cccc(C#N)c2OC[C@H]2O[C@H](CC[C@H]2OC)CCN(C)C(=O)[C@H]1C	nt	0	nt	nt	nt	nt	nt	nt	nt
CC(=O)c1cn(CCOc2cc(C)ccc2C)c2ccccc12	9	0	65*	nt	90*	48	83*	93*	83*

Compound activity from PubChem.
